Source: PubChem BioAssay AID871 (The Scripps Research Institute Molecular Screening Center, 2007)
Screen size: about 190,000 compounds; about 1,800 (0.95%) were called active.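 The calls were made as follows: active = activation above the screen-wide mean of compound activation plus 3 SD (cut at about 130% in these data); inactive = the rest.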 This excerpt belongs to a sample that is enriched for actives.

Experiment: enhancers of STAT3 transcriptional signaling – U3A cells, luciferase, luminescence, MLSCN library, primary screen (AID 871);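 also: 0% = background luminescence of wells with medium and substrate only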
Details: IL-6 STAT3-luciferase reporter, at 5.6 µM, active compounds read high, 100% = signal with IL-6 EC80 alone
In short: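 Material: STAT3-luciferase reporter U3A cells. Controls: IL-6-treated wells, 100% activation. Read-out: % activation versus median of IL-6-stimulated wells. Probe or stimulus: IL-6 stimulus at 33 ng/mL final. Timing: compound 1 h, then IL-6 6 h at 37 °C. Signal: reporter luminescence signal.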

Activation (% of control), inactive:
COc1ccc(/C=C(/CC(=O)Nc2ccc(C)cc2)c2nc3ccccc3s2)cc1 103%
COc1ccccc1-c1nnc(NC(=O)c2cccc(N3C(=O)CCC3=O)c2)o1 116%
Cc1ccc(-n2c(SCC(=O)Nc3ncc(Cl)cc3Cl)nc3ccccc32)cc1 98%
CCCC(=O)Nc1c(O)c2ccccc2[nH]c1=O 101%
CCOC(=O)N1CCN(CC(=O)Nc2ccc(F)cc2)CC1 108%
COCC(=O)N=Nc1c(O)[nH]c2ccccc12 92.2%
CCNC(=O)COC(=O)CCNC(=O)c1cccc(C)c1 102%
N#CCSc1nn(-c2ccc(F)cc2)c(=S)s1 103%
CSc1ccccc1NC(=O)c1cc(C2CC2)on1 122%
CCn1cc(C(=O)NCCCN2CCCCCC2)c(=O)c2cc(S(=O)(=O)N3CCc4ccccc4C3)ccc21 108%
CCOC(=O)c1cnc2c(c(C)nn2CC)c1Cl 107%
COc1cccc2c1CCC(NC(C)=O)C2=O (stereo not drawn) 104%
S=c1[nH]nc(-c2cccs2)n1/N=C/c1cccs1 109%
COC(=O)C(C)N=Cc1ccccc1 (stereo not drawn) 102%
Cc1ccc(OCc2n[nH]c(=S)n2-c2ccccc2)cc1 105%
Cc1cccnc1NC(=O)CSc1nnc(COc2ccc(C(C)C)cc2)n1C 98.9%
Cc1cccc(Nc2nc3c(S(=O)(=O)c4ccccc4)nnn3c3ccccc23)c1C 105%
O=C(CSc1ccccc1F)NC1CCS(=O)(=O)C1 (stereo not drawn) 95.7%
CCC(C)C(=O)Nc1cc([N+](=O)[O-])ccc1Cl (stereo not drawn) 103%
CC(C)OCCCNc1ncnc2c1[nH]c1ccc(F)cc12 36.3%
CCOC(=O)N1CCN(C(=O)c2cc3c(-c4ccc(Cl)cc4)nn(C)c3s2)CC1 107%
Cc1nn(Cc2ccc(Cl)c(Cl)c2)c(C)c1NC(=O)c1cc(C2CC2)on1 92.8%
OC(COc1ccc2ccccc2c1)Cn1cncn1 (stereo not drawn) 97.5%
CCCOc1ccccc1C1CC(=O)Nc2cc3c(cc21)OCO3 (stereo not drawn) 66.4%
COc1ccc(C2C(C(C)=O)=C(O)C(=O)N2CCc2c[nH]c3ccccc23)cc1 (stereo not drawn) 108%
Cc1ccc(NC(=O)c2sc3nc(N)c(C#N)cc3c2N)cc1 100%
CCCn1c(C)cc(/C=C(\C#N)C(=O)OCC(=O)Nc2cc(OC)c(OC)c(OC)c2)c1C 103%
O=C(O)CCCCc1nc2ccccc2s1 94.9%
COCCCNC(=O)C1CCC(CNS(=O)(=O)c2ccc(OC)cc2)CC1 (stereo not drawn) 99.2%
O=C(O)c1ccccc1-c1ccccc1C(=O)Nc1nccs1 101%
Cc1ccc(OCC(=O)N/N=C\c2ccco2)c(C)c1 92.2%
Cc1cc2oc(C(=O)Nc3c(C)n(C)n(-c4ccccc4)c3=O)c(C)c2cc1Cl 96.5%
C#CCCCc1nc2ccccc2c(=O)n1N 96.4%
Cc1ccc(C(=O)Nc2cccc3ncccc23)cc1[N+](=O)[O-] 94.5%
CC(C)CNC(=O)COC(=O)/C=C/c1ccco1 105%
Cc1cccc(NC(=S)Nc2ccc(Cl)c(Cl)c2)c1 92.4%
Cc1scc(C(=O)NNC(=S)NCC(C)C)c1C 97.6%
COc1cccc2sc(NNC(=O)c3nc4ccccc4s3)nc12 120%
COc1ccccc1N1CCN(C(=O)c2cc(-c3ccc(Cl)c(Cl)c3)on2)CC1 91.7%
O=C(NNC1=C(C(=O)C(F)(F)F)CCC1)c1ccncc1 95.6%
CCN(CC)CCN(C(=O)c1ccc(N2C(=O)CCC2=O)cc1)c1nc2cc3c(cc2s1)OCO3 107%
Cn1c(=O)c2cc(S(=O)(=O)NCCC(=O)Nc3ccc(F)cc3F)ccc2n(C)c1=O 109%
CN1CCN(c2ccc(S(=O)(=O)Nc3ccccc3)cc2[N+](=O)[O-])CC1 79.1%
CCN(CC)P(=O)(Nc1ccc(SC(F)F)cc1)c1ccc(N(C)C)cc1NC(=O)c1ccco1 (stereo not drawn) 131%
c1ccc(-c2cn3cccnc3n2)cc1 91.9%
CC(C(=O)N=Nc1c(O)n(C)c2ccc(Br)cc12)n1cnc2ccccc2c1=O (stereo not drawn) 121%
CN(C)S(=O)(=O)c1cc(NC(=O)CN2C(=O)NC3(CCCc4ccccc43)C2=O)ccc1Cl (stereo not drawn) 105%
COc1ccc(/C=C(\NC(=O)c2ccc(OC)c(OC)c2)C(=O)NCCc2c[nH]c3ccccc23)cc1 112%
COc1cccc(C2c3[nH]c4ccccc4c3CCN2Cc2cccc(C)n2)c1 (stereo not drawn) 126%
COc1ccc(NC(=O)CC2C(=O)OCC3CCCCN32)cc1Cl (stereo not drawn) 102%
CCN=c1sc(C(=O)Nc2ccccc2)c(C)n1CC 84.4%
O=C(COC(=O)c1ccncc1)c1ccccc1 97.1%
NS(=O)(=O)c1cccc(NC(=O)CN2CCCc3ccccc32)c1 106%
CCCCCCCC1(C)NC(=O)N(CC(=O)Nc2cc(C)on2)C1=O (stereo not drawn) 93.7%
CSc1ccc(CN(C)CC(=O)NCc2ccc(F)cc2)cc1 106%
O=C(/C(=C/c1cccc(Cl)c1)c1nc2ccccc2[nH]1)c1ccccc1 98.5%
C=CCOc1ccc(/C=N/NC(=O)C(C)Sc2ccccn2)cc1OCC (stereo not drawn) 106%
CSc1ncnc2sc(C)c(C)c12 91.1%
Cc1ccc(OCC(=O)N/N=C/c2ccncc2)cc1 95.8%
CCOC(=O)C1(Cc2cccc(OC)c2)CCN(Cc2csc(C(C)=O)c2)CC1 92.5%
O=C(O)/C(=C/c1cccnc1)NC(=O)c1ccccc1 107%
CCc1nnc(NC(=O)[C@@H](NC(=O)c2cccc(C)c2)C(C)C)s1 101%
O=C(NCC1CCCO1)/C(=C/c1ccc(Cl)cc1)NC(=O)c1ccccc1 (stereo not drawn) 88.2%
C=CCn1c(-c2ccc3[nH]c(C)c(C)c3c2)n[nH]c1=S 80.2%
COc1ccc(NC(=O)C(=O)NCC(=O)Nc2cccc(C(F)(F)F)c2)cc1 98.3%
O=C1c2ccccc2NC(c2ccccc2O)N1NS(=O)(=O)c1ccccc1 (stereo not drawn) 101%
CC(C)C(C)(C#N)NC(=O)CSc1nc2scc(-c3ccccc3)c2c(=O)[nH]1 (stereo not drawn) 108%
COc1ccc([N+](=O)[O-])cc1NC(=O)C(C)OC(=O)C1c2ccccc2Oc2ccccc21 (stereo not drawn) 106%
Cn1c(-c2ccc(F)cc2)cnc1SCC(=O)NCc1ccco1 101%
Cc1cc2oc(=O)cc(CN3CCN(S(=O)(=O)c4cccs4)CC3)c2cc1C(C)C 98.7%
C/C(=N\NC(=O)CCn1nc(C)cc1C)C(C)(C)C 95.6%
COc1ccccc1-c1nnc(SCC(=O)Nc2cc(C)on2)o1 91%
O=C(C1CCN(C2CCN(Cc3cccc4c3OCO4)CC2)CC1)N1CCOCC1 108%
Cc1nc(C)c(C(=O)Nc2ccc(C)c(F)c2)o1 92.3%
Cc1ccc2c(Cl)c(C(=O)Nc3nn[nH]n3)sc2c1 96%
COc1cc(OC)cc(C(=O)N[C@H](C(=O)OCC(=O)NC(C)c2ccccc2)C(C)C)c1 (stereo partly drawn) 102%
Cc1nc(NC(=O)CN(C)S(=O)(=O)c2ccc(Cl)cc2)sc1C 106%
Cn1cccc1-c1nc2ccccc2n1C 89.2%
COc1cc(C(=O)Nc2nccs2)cc(OC)c1OC 81%

Activation (% of control), active:
COc1nc(N=C(N)N)nc2c(C)cccc12 172%
Oc1ccc(Cl)cc1/C=N/c1nc2ccccc2[nH]1 143%
Fc1ccc2nc(Nc3nc4c(s3)CCCC4)sc2c1 147%
Cc1ccc(C2C(C#N)C(C#N)N3CCCN23)cc1 (stereo not drawn) 141%
O=C(c1ccc2ccccc2n1)N1CCN(c2ccccc2Cl)CC1 135%
C=CCn1c(-c2ccccc2OCC)n[nH]c1=S 158%
COc1cccc(/C=C(/CC(=O)Nc2ccc(N3CCOCC3)cc2)c2nc3ccccc3s2)c1 143%
Cc1ccc(NC(=O)c2cc([N+](=O)[O-])ccc2Cl)c(O)c1 138%
Oc1cccc(C2c3[nH]c4ccccc4c3CCN2Cc2cnn(-c3ccccc3)c2)c1 (stereo not drawn) 138%
CCNCc1cc2cc(C)ccc2[nH]c1=O 139%
Cc1ccc(OCc2nnc(SC3CCc4ccccc4C3=O)n2C)cc1 (stereo not drawn) 144%
COc1ccc(NC(=O)ON=C2c3ccccc3-c3ccccc32)cc1 152%
CCn1c(SCC(=O)N/N=C/C=C/c2ccccc2[N+](=O)[O-])nnc1-c1ccccc1 138%
Cc1ccc(-c2cc(C(=O)Nc3nn[nH]n3)c3ccccc3n2)c(C)c1 140%
COCCn1c(C)cc(C2=NNC(=Nc3ccc(F)cc3)SC2)c1C 133%
O=C(O)CSCc1nc2ccccc2s1 144%
Cc1c(CCO)c(=O)[nH]n1C(=O)c1c(F)cccc1F 134%
Fc1ccc2nc(-c3ccccc3)nc(SCc3nnc(-c4ccccc4)o3)c2c1 141%
Cc1ccc2c(c1)c1ncnc(N3CCc4ccccc4C3)c1n2C 133%
